In the RNAGym collection of RNA variant scans (doi:10.1126/science.aae0568):
This sample holds only a part of the variants without activity.

B1: tRNA (parent)
chain: GUUCCGUUGGCGUAAUGGUAACGCGUCUCCCUCCUAAGGAGAAGACUGCGGGUUCGAGUCCCGUACGGAACG

Variants of: B1
Assay: yeast fitness relative to wild type (ratio to wild type); higher = fitter; tRNA-Arg(CCU), competitive growth, 37 C, YPD
How it was run: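 Genotype frequency changes were the basis for Darwinian fitness relative to wild type. The frequencies came from 100-nucleotide paired-end sequencing of gene amplicons from the start population and each end population of pooled yeast strains with tRNA-Arg(CCU) gene variants at the native locus. Competition ran in YPD at 37°C for 24 hours in six replicates, genotypes needed ≥ 100 starting reads, and estimates < 0.5 were set to 0.5.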

Variant | yeast fitness
G10C A21C C29A C30G A40C | ≤ 0.5
G10A C11A G38A G52C C61A | ≤ 0.5
G9C A15G G58C | 0.564
G10C A42G A57U | ≤ 0.5
G10A G17C C30G C33G C61A | 0.556
G9C G12C C24U C34U C49G | 0.658
G10C A15U C29G U35A A36C A65G C66G | ≤ 0.5
G10A U28A | 0.633
G10A G23A C34G | ≤ 0.5
G10A A36G | 0.664
G10A A36C | ≤ 0.5
G9C A40U G41A | ≤ 0.5
G9C G23A | 0.544
G10A C11U A20G A40G C55G | ≤ 0.5
G9A G10A C55A A65U G67C | 0.506
G10A C29U A57C | ≤ 0.5
G10A A42C A43C A70U | ≤ 0.5
G9C U54G | 0.605
G9C G10C A36U | ≤ 0.5
G10A A15G C27U A42C G50C | ≤ 0.5
G10C A14G C27U G38A C46G | ≤ 0.5
G9C C29A | 0.601
G9C C11U G18C C31A A57G | ≤ 0.5
G10A C34U G44A | ≤ 0.5

Variant | yeast fitness
G10A G48A A69C | 0.628
G9C C33U | 0.536
G9C U16G A20G | 0.803
G10C A14U U19A C22U C49U C66U | ≤ 0.5
G9A G12C A14C | 0.535
G10C A36U | 0.539
G10C A20U | 0.799
G9C A15G U16C C29A U47C | 0.69
G9A U54C | 0.841
G10C A21C C30U G41C A70U | ≤ 0.5
G9C G50C U53G G67C | 0.68
G10A A15C G25A C66U | 0.543
G10A C49A G67A | ≤ 0.5
G9A G44C C66U | 0.552
G9C G44A C60G | ≤ 0.5
G10A C24G C33G A45U G68C | ≤ 0.5
G10A C27G U28G C34U C46G | 0.576
G9A U26G C30A | 0.636
G9U C24G C55U | 0.668
G9C C24U G48C G51A | ≤ 0.5
G9C C24A C34A C46G | ≤ 0.5
G9C C24G C49U A65C | ≤ 0.5
G9C U19C G48A U64C | 0.609
G10A U16A C49A G50A G68C | ≤ 0.5

Variant | yeast fitness
G9A G50C | 0.947
G10A U16A U35G | ≤ 0.5
G10A G23A | 0.534
G9A G39A A45G G50A | ≤ 0.5
G9C U53C | 0.59
G9C C61A | 0.531
G10A U16A U28A A70U | ≤ 0.5
G9C G10C U47A G68C | ≤ 0.5
G9C U13A G25A A40C A57C C61G G67A | ≤ 0.5
G9A U16A C30G A57C | ≤ 0.5
G9A G12C G17A C22G C30U C34G C49U U59G | ≤ 0.5
G9C A36U A40U G44A G63A | ≤ 0.5
G9C C30G A37U U47A | ≤ 0.5
G10A C33U | 0.592
G9C C11A A40C A70U | 0.704
G10A G48A | 0.636
G9A U19C C22A | 0.606
G9C U53A C66U | ≤ 0.5
G10A G39A | 0.784
G10C A14U U19C C60A G68C | ≤ 0.5
G10A C22A C46A | ≤ 0.5
G9C C27A C33A G63A A70G | ≤ 0.5
G9C C22G G50A | ≤ 0.5
G10C A36U G41A C66U A70C | ≤ 0.5

Variant | yeast fitness
G9C C29U A70C | ≤ 0.5
G9U C31U A36C U53C | ≤ 0.5
G9C C27U G58C | 0.639
G10A A21C A40G U59C | ≤ 0.5
G9C G10C C29G C46A C66U | ≤ 0.5
G9A G17C A43U | ≤ 0.5
G9C A14U G51A U64G | 0.608
G10A U19A G44C G67C | 0.52
G9C G63A | 0.72
G9C G25C C66U A70C | 0.55
G10A G17C C31U C55U C60A | ≤ 0.5
G10A C30A C31G | ≤ 0.5
G10A C24A C30A C31G A43U | ≤ 0.5
G10A C11A C29A A69U | 0.538
G9A G10A C24A G44A | ≤ 0.5
G9A G12C A65G G67C A69G | ≤ 0.5
G9C C27U A36G A42U | 0.76
G9C A14U A21C C61A | 0.81
G10A C22G G25C | ≤ 0.5
G9C U16C A69C | 0.562
G9A G17A C22G A40G G41C | ≤ 0.5
G10A A21C C24A C66A | ≤ 0.5
G10A C34U G39C | ≤ 0.5
G10A G18C C33G C66G | ≤ 0.5

Variant | yeast fitness
G10A U19A G44C | 0.54
G10A G12A G68C | ≤ 0.5
G10A A14U C31A C46A A65U | ≤ 0.5
G10A C27U C33U A43U U54C G68C | ≤ 0.5
G10A G63C C66U | ≤ 0.5
G10A U19A A42G | ≤ 0.5
G10A U35G A43G C46U A69U | ≤ 0.5
G9C U13A U59A | 0.718
G10A U54G C61U | 0.55
G9C U28G A65C | 0.582
G9C G12C C31A A40U | ≤ 0.5
G10A G23C G52A | 0.565
G9A G50A G67A | 0.652
G10A C11A G67C | ≤ 0.5
G9A G39C A42C C49A | ≤ 0.5
G9C G10C A36U G44A C46G | 0.563
G10A C29A A42U U64C | 0.529
G9C U16A C24U C30U C62U | ≤ 0.5
G10A C27U A40C U47A G48C | 0.585
G9C A14C A15U G23A C34A G52C | ≤ 0.5
G10A U16A | 0.708
G10A U16C | 0.777
G10A U16A G39C | ≤ 0.5
G10A C29G C33U G50A | 0.535

Variant | yeast fitness
G9A U53G | 0.661
G9C A14C U19G A42U | ≤ 0.5
G10A C60G | 0.531
G10A C60U | 0.544
G10A U19A G41C | ≤ 0.5
G9C U16C C30A G41C A45C C46G | ≤ 0.5
G9C U13C C27A U54A C60U | ≤ 0.5
G9C A14U G48C U64G | ≤ 0.5
G10A G38A A57G | ≤ 0.5
G10A G17C C30G C33G C61A A65U | ≤ 0.5
G10A A14U | ≤ 0.5
G9C U13A G25A A40C A57C G58A C61A G67A | ≤ 0.5
G10A A20U C31G C62U | ≤ 0.5
G9C A20C | 0.626
G9C G17C C27G U35A C49A A69U | 0.536
G9C U28C A42U | 0.647
G10A G18A C46A A65U | ≤ 0.5
G10C A15G U35A G44A | 0.589
G10A A40U G52C C62A A65C A70U | 0.655
G10A C11G A69C A70G | ≤ 0.5
G9C A15G C49A | 0.601
G9C U16G C29G A40G | ≤ 0.5
G9C A65C | 0.67
G9C G10C C66U | ≤ 0.5

Variant | yeast fitness
G10C A40U U47C G68A | ≤ 0.5
G10A A36U A37G | ≤ 0.5
G10A U16A G23A C30G G51C | ≤ 0.5
G9A G25A A43G A65U | ≤ 0.5
G10C A37C | 0.622
G10C A37U | ≤ 0.5
G10A G18C A20U C30A | ≤ 0.5
G10A C29A C34G A43C C60G | 0.663
G9A G56A | 1
G9C C27U U47C C55U C62G A69U | ≤ 0.5
G9C C46U G63A | 0.69
G10A C27G U28G C34U C46G G67A | ≤ 0.5
G10A C33G A70U | ≤ 0.5
G9A U19G U59C C62G A65U | ≤ 0.5
G9C C22G C33G G63C | ≤ 0.5
G9C A14G U16G G23A C33A G44A | ≤ 0.5
G9C A15G C30U C46A U54A A57G | ≤ 0.5
G10A G63C A65G | ≤ 0.5
G9C G12A A57C | 0.541
G9U C22U | 0.715
G9C C11A U47G A69C | 0.601
G10A C49A | 0.521
G10C A40U A57C A65U | ≤ 0.5
